Experimental data from different studies.
Compare with care: the assays were run in different laboratories.
Target: Cyclin-dependent kinase 5 (CDK5, Homo sapiens, UniProt Q00535)

| SMILES | assay | conditions | remaining binding [%] |
| --- | --- | --- | --- |
| O=C(NCC1CCOCC1)c1n[nH]cc1NC(=O)c1c(F)cccc1F | binding, competition with immobilised ligand | 1 µM | 83 |
| C[C@@H](c1ccc(-n2cnc3c(N)ncnc32)cc1)N1CCc2nn(C)c(Cc3ccccc3)c2C1=O | binding, competition with immobilised ligand | 0.1 µM | 39 |
| COc1cnc(Nc2cccc(S(N)(=O)=O)c2)nc1N1CCN(c2ccccc2)C(=O)C1 | binding, competition with immobilised ligand | 1 µM | 100 |
| FC(F)(F)Oc1cccc(-c2cnc3ccc(-c4ccncc4)nn23)c1 | cell-free assay, competition with immobilised ligand | 5 µM | 93 |
| O=C(NCCCN1CCOCC1)c1ccc(Nc2ncc(Cl)c(-c3ccc(Cl)s3)n2)cc1 | binding, competition with immobilised ligand | 1 µM | 42 |
| CC1CCCN1c1nccc(-c2cnn3ncccc23)n1 (stereo not shown) | binding | 1 µM | 96 |
| O=C(NCCCN1CCOCC1)c1ccc(Nc2nccc(-c3cc4ccccc4s3)n2)cc1 | binding, competition with immobilised ligand | 1 µM | 84 |
| C[C@@H]1CCN(c2nccc(-c3cnn4ncccc34)n2)C1 | binding | 1 µM | 100 |
| CNC(=O)Nc1ccc2c(c1)CC[C@@]21OC(=O)N(CC(=O)N(Cc2ccc(F)cc2)[C@@H](C)C(F)(F)F)C1=O | cell-free assay, competition with immobilised ligand | 1 µM | 84 |
| F[C@@H]1CCN(c2nccc(-c3cnn4ncccc34)n2)C1 | binding | 1 µM | 100 |
| CN([C@@H]1CCc2c(CC(=O)O)c3ccccc3n2C1)S(=O)(=O)c1ccc(F)cc1 | cell-free assay, competition with immobilised ligand | 1 µM | 100 |
| O=C(c1ccc(Nc2ncc(Cl)c(-c3cc4ccccc4s3)n2)cc1)N1CCC(N2CCCC2)CC1 | binding, competition with immobilised ligand | 1 µM | 42 |
| C[C@@H]1CN(c2cc(-c3n[nH]c4ccc(OC5(C)CC5)cc34)ncn2)C[C@H](C)O1 | cell-free assay, competition with immobilised ligand | 0.1 µM | 100 |
| C=CC(=O)N1CCC(C(=O)NCC(=O)N2CCN(c3nc(-c4cnc(N)nc4C(F)F)nc(N4CCOCC4)n3)CC2)CC1 | binding, competition with immobilised ligand | 1 µM | 100 |
| C[C@@H]1CN(c2cc(-c3nn(C)c4ccc(OC5(C)CC5)cc34)ncn2)C[C@H](C)O1 | cell-free assay, competition with immobilised ligand | 1 µM | 100 |
| CN(C)c1nccc(-c2cnc3ncccn23)n1 | binding | 1 µM | 91 |
| CNCc1ccccc1-c1csc([C@H](C)Nc2nc(C)nc3cc(OC)c(OC)cc23)c1 | cell-free assay, competition with immobilised ligand | 1 µM | 98 |
| CN(C)c1ncc(F)c(-c2cnn3ncccc23)n1 | binding | 1 µM | 82 |
| CCCCN(CCCC)C(=O)CN1C[C@@H](c2cc(OC)c3c(c2)OCO3)[C@H](C(=O)O)[C@H]1CC(C)(C)CCC | cell-free assay, competition with immobilised ligand | 1 µM | 97.7 |
| c1cncc(-c2cccc(Nc3nccc(NC4CCCCC4)n3)c2)c1 | binding, competition with immobilised ligand | 10 µM | 81 |
| CC1=C(C#N)C(c2ccc3c(c2)c(NC(=O)c2ccccc2C)nn3C)C(C#N)=C(C)N1 | cell-free assay, competition with immobilised ligand | 1 µM | 87 |
| CN(CCCC(F)(F)F)c1nccc(-c2cnn3ncccc23)n1 | binding | 1 µM | 96 |
